Assay results taken from ChEMBL document CHEMBL1926577, “Novel 1,3,4-heterodiazole analogues: synthesis and in-vitro antitumor activity” (2012).

Experiments:
Assay type in all cases: functional
OVCAR-8 = test: Growth inhibition of human OVCAR8 cells at 10 uM after 48 hrs by coulter counter method; details: OVCAR-8, 48 h, read-out: GI
Summary of the method: (§1)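 NCI 60-cell-line panel, single dose. Compound dissolved first in DMSO, then diluted in phosphate-buffered saline so that every final dilution held under 1% DMSO. Duplicate wells received cells at 6 × 10⁴ cells/ml. Controls held PBS/DMSO at the same dilution. Plates were incubated 48 h at 37 °C under 5% CO₂. Cells were then diluted 10-fold in saline and counted on a Coulter counter, with counts corrected for the dilution. Results are given as percent growth inhibition.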

MCF7 = test: Growth inhibition of human MCF7 cells at 10 uM after 48 hrs by coulter counter method; details: MCF7, 48 h, read-out: GI; summary of the method: as §1
ACHN = test: Growth inhibition of human ACHN cells at 10 uM after 48 hrs by coulter counter method; details: read-out: GI; summary of the method: as §1
MDA-MB-468 = test: Growth inhibition of human MDA-MB-468 cells at 10 uM after 48 hrs by coulter counter method; details: MDA-MB-468, 48 h, read-out: GI; summary of the method: as §1
786-0 = test: Growth inhibition of human 786-0 cells at 10 uM after 48 hrs by coulter counter method; details: 786-0, 48 h, read-out: GI; summary of the method: as §1
PC-3 = test: Growth inhibition of human PC3 cells at 10 uM after 48 hrs by coulter counter method; details: PC-3, 48 h, read-out: GI; summary of the method: as §1
TK-10 = test: Growth inhibition of human TK10 cells at 10 uM after 48 hrs by coulter counter method; details: TK-10, 48 h, read-out: GI; summary of the method: as §1
UACC-62 = test: Growth inhibition of human UACC62 cells at 10 uM after 48 hrs by coulter counter method; details: UACC-62, 48 h, read-out: GI; summary of the method: as §1
HL-60(TB) = test: Growth inhibition of human HL-60(TB) cells at 10 uM after 48 hrs by coulter counter method; details: HL-60, 48 h, read-out: GI
Summary of the method: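 Single-dose screen on the NCI 60-line panel (leukemia subpanel). Compound is dissolved in DMSO and diluted in PBS, with final DMSO below 1%. Duplicate wells hold 6 × 10⁴ cells/ml at 37 °C, 5% CO₂, for 48 h. Cells are counted by Coulter counter after 10-fold saline dilution. Read-out is percent growth versus PBS/DMSO controls, expressed as % growth inhibition.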

HT-29 = test: Growth inhibition of human HT-29 cells at 10 uM after 48 hrs by coulter counter method; details: HT-29, 48 h, read-out: GI; summary of the method: as §1
HCT-116 = test: Growth inhibition of human HCT116 cells at 10 uM after 48 hrs by coulter counter method; details: HCT-116, 48 h, read-out: GI; summary of the method: as §1
T47D = test: Growth inhibition of human T47D cells at 10 uM after 48 hrs by coulter counter method; details: read-out: GI; summary of the method: as §1
KM12 = test: Growth inhibition of human KM12 cells at 10 uM after 48 hrs by coulter counter method; details: KM12, 48 h, read-out: GI; summary of the method: as §1
NCI/ADR-RES = test: Growth inhibition of human NCI/ADR-RES cells at 10 uM after 48 hrs by coulter counter method; details: read-out: GI; summary of the method: as §1
A498 = test: Growth inhibition of human A498 cells at 10 uM after 48 hrs by coulter counter method; details: A498, 48 h, read-out: GI; summary of the method: as §1
MOLT-4 = test: Growth inhibition of human MOLT4 cells at 10 uM after 48 hrs by coulter counter method; details: MOLT-4, 48 h, read-out: GI; summary of the method: as §1
K562 = test: Growth inhibition of human K562 cells at 10 uM after 48 hrs by coulter counter method; details: K562, 48 h, read-out: GI; summary of the method: as §1
U-251 = test: Growth inhibition of human U251 cells at 10 uM after 48 hrs by coulter counter method; details: U-251, 48 h, read-out: GI; summary of the method: as §1
BT-549 = test: Growth inhibition of human BT549 cells at 10 uM after 48 hrs by coulter counter method; details: BT-549, 48 h, read-out: GI; summary of the method: as §1
NCI-H226 = test: Growth inhibition of human NCI-H226 cells at 10 uM after 48 hrs by coulter counter method; details: NCI-H226, 48 h, read-out: GI; summary of the method: as §1
SNB-19 = test: Growth inhibition of human SNB19 cells at 10 uM after 48 hrs by coulter counter method; details: SNB-19, 48 h, read-out: GI; summary of the method: as §1
SF-268 = test: Growth inhibition of human SF268 cells at 10 uM after 48 hrs by coulter counter method; details: SF-268, 48 h, read-out: GI; summary of the method: as §1
SK-MEL-28 = test: Growth inhibition of human SK-MEL-28 cells at 10 uM after 48 hrs by coulter counter method; details: SK-MEL-28, 48 h, read-out: GI; summary of the method: as §1
UO-31 = test: Growth inhibition of human UO31 cells at 10 uM after 48 hrs by coulter counter method; details: UO-31, 48 h, read-out: GI; summary of the method: as §1
SK-MEL-5 = test: Growth inhibition of human SK-MEL-5 cells at 10 uM after 48 hrs by coulter counter method; details: SK-MEL-5, 48 h, read-out: GI; summary of the method: as §1
EKVX = test: Growth inhibition of human EKVX cells at 10 uM after 48 hrs by coulter counter method; details: read-out: GI; summary of the method: as §1
CAKI-1 = test: Growth inhibition of human Caki1 cells at 10 uM after 48 hrs by coulter counter method; details: CAKI-1, 48 h, read-out: GI; summary of the method: as §1
IGROV-1 = test: Growth inhibition of human IGROV1 cells at 10 uM after 48 hrs by coulter counter method; details: IGROV-1, 48 h, read-out: GI; summary of the method: as §1
UACC-257 = test: Growth inhibition of human UACC257 cells at 10 uM after 48 hrs by coulter counter method; details: UACC-257, 48 h, read-out: GI; summary of the method: as §1
NCI-H322M = test: Growth inhibition of human NCI-H322M cells at 10 uM after 48 hrs by coulter counter method; details: read-out: GI; summary of the method: as §1
HCT-15 = test: Growth inhibition of human HCT15 cells at 10 uM after 48 hrs by coulter counter method; details: HCT-15, 48 h, read-out: GI; summary of the method: as §1
SR = test: Growth inhibition of human SR cells at 10 uM after 48 hrs by coulter counter method; details: read-out: GI; summary of the method: as §1
NCI-H23 = test: Growth inhibition of human NCI-H23 cells at 10 uM after 48 hrs by coulter counter method; details: NCI-H23, 48 h, read-out: GI; summary of the method: as §1
CCRF-CEM = test: Growth inhibition of human CCRF-CEM cells at 10 uM after 48 hrs by coulter counter method; details: read-out: GI; summary of the method: as §1
SK-MEL-2 = test: Growth inhibition of human SK-MEL-2 cells at 10 uM after 48 hrs by coulter counter method; details: SK-MEL-2, 48 h, read-out: GI; summary of the method: as §1
SF-295 = test: Growth inhibition of human SF295 cells at 10 uM after 48 hrs by coulter counter method; details: SF-295, 48 h, read-out: GI; summary of the method: as §1
SN12C = test: Growth inhibition of human SN12C cells at 10 uM after 48 hrs by coulter counter method; details: read-out: GI; summary of the method: as §1
A549 = test: Growth inhibition of human A549 cells at 10 uM after 48 hrs by coulter counter method; details: A549, 48 h, read-out: GI; summary of the method: as §1
SNB-75 = test: Growth inhibition of human SNB75 cells at 10 uM after 48 hrs by coulter counter method; details: SNB-75, 48 h, read-out: GI; summary of the method: as §1
NCI-H522 = test: Growth inhibition of human NCI-H522 cells at 10 uM after 48 hrs by coulter counter method; details: NCI-H522, 48 h, read-out: GI; summary of the method: as §1
MDA-MB-435 = test: Growth inhibition of human MDA-MB-435 cells at 10 uM after 48 hrs by coulter counter method; details: MDA-MB-435, 48 h, read-out: GI; summary of the method: as §1
LOX IMVI = test: Growth inhibition of human LOXIMVI cells at 10 uM after 48 hrs by coulter counter method; details: read-out: GI; summary of the method: as §1
Malme-3M = test: Growth inhibition of human MALME-3M cells at 10 uM after 48 hrs by coulter counter method; details: read-out: GI; summary of the method: as §1
M14 = test: Growth inhibition of human M14 cells at 10 uM after 48 hrs by coulter counter method; details: M14, 48 h, read-out: GI; summary of the method: as §1

Question: How did the inhibition of growth at 10 µM (OVCAR-8) turn out when `O=C1N=C2OC(c3ccc(Cl)cc3)=NN2C1=O` was run?
Answer: < 10%

Question: And the inhibition of growth at 10 µM (MCF7)?
Answer: < 10%

Question: What about the inhibition of growth at 10 µM (ACHN) of the same molecule?
Answer: < 10%

Question: And the inhibition of growth at 10 µM (MDA-MB-468)?
Answer: < 10%

Question: And the inhibition of growth at 10 µM (786-0)?
Answer: < 10%

Question: And the inhibition of growth at 10 µM (PC-3)?
Answer: < 10%

Question: And the inhibition of growth at 10 µM (TK-10)?
Answer: < 10%

Question: And the inhibition of growth at 10 µM (UACC-62)?
Answer: < 10%

Question: And the inhibition of growth at 10 µM (HL-60(TB))?
Answer: 15%

Question: What about the inhibition of growth at 10 µM (HT-29) of the same molecule?
Answer: < 10%

Question: And the inhibition of growth at 10 µM (HCT-116)?
Answer: < 10%

Question: What about the inhibition of growth at 10 µM (T47D) of the same molecule?
Answer: < 10%

Question: And the inhibition of growth at 10 µM (KM12)?
Answer: < 10%

Question: What about the inhibition of growth at 10 µM (NCI/ADR-RES) of the same molecule?
Answer: < 10%

Question: And the inhibition of growth at 10 µM (A498)?
Answer: < 10%

Question: What about the inhibition of growth at 10 µM (MOLT-4) of the same molecule?
Answer: < 10%

Question: And the inhibition of growth at 10 µM (K562)?
Answer: 13.6%

Question: What about the inhibition of growth at 10 µM (U-251) of the same molecule?
Answer: < 10%

Question: And the inhibition of growth at 10 µM (BT-549)?
Answer: < 10%

Question: And the inhibition of growth at 10 µM (NCI-H226)?
Answer: < 10%

Question: And the inhibition of growth at 10 µM (SNB-19)?
Answer: < 10%

Question: And the inhibition of growth at 10 µM (SF-268)?
Answer: < 10%

Question: What about the inhibition of growth at 10 µM (SK-MEL-28) of the same molecule?
Answer: < 10%

Question: And the inhibition of growth at 10 µM (UO-31)?
Answer: 11.7%

Question: And the inhibition of growth at 10 µM (SK-MEL-5)?
Answer: < 10%

Question: What about the inhibition of growth at 10 µM (EKVX) of the same molecule?
Answer: < 10%

Question: What about the inhibition of growth at 10 µM (CAKI-1) of the same molecule?
Answer: < 10%

Question: And the inhibition of growth at 10 µM (IGROV-1)?
Answer: < 10%

Question: And the inhibition of growth at 10 µM (UACC-257)?
Answer: < 10%

Question: What about the inhibition of growth at 10 µM (NCI-H322M) of the same molecule?
Answer: < 10%

Question: And the inhibition of growth at 10 µM (HCT-15)?
Answer: < 10%

Question: And the inhibition of growth at 10 µM (SR)?
Answer: 12.1%

Question: And the inhibition of growth at 10 µM (NCI-H23)?
Answer: < 10%

Question: What about the inhibition of growth at 10 µM (CCRF-CEM) of the same molecule?
Answer: < 10%

Question: And the inhibition of growth at 10 µM (SK-MEL-2)?
Answer: < 10%

Question: What about the inhibition of growth at 10 µM (SF-295) of the same molecule?
Answer: < 10%

Question: And the inhibition of growth at 10 µM (SN12C)?
Answer: < 10%

Question: And the inhibition of growth at 10 µM (A549)?
Answer: < 10%

Question: What about the inhibition of growth at 10 µM (SNB-75) of the same molecule?
Answer: < 10%

Question: And the inhibition of growth at 10 µM (NCI-H522)?
Answer: < 10%

Question: And the inhibition of growth at 10 µM (MDA-MB-435)?
Answer: < 10%

Question: And the inhibition of growth at 10 µM (LOX IMVI)?
Answer: < 10%

Question: What about the inhibition of growth at 10 µM (Malme-3M) of the same molecule?
Answer: < 10%

Question: What about the inhibition of growth at 10 µM (M14) of the same molecule?
Answer: < 10%
